Published values from different studies.
Compare with care: the assays were run in different laboratories.

O=C1CC[C@H](N2Cc3cc(N4CCN(CC5CCN(c6ccc([C@@H]7c8ccc(O)cc8CC[C@@H]7c7ccccc7)cc6)CC5)CC4)ccc3C2=O)C(=O)N1
AUC(0-t) (female Sprague-Dawley rat, plasma; oral, 20 mg/kg, fasted): 11000 ng·h/mL

O=C(C=Cc1ccccc1)Nc1cc(-c2ccnc(N3CCC(O)CC3)c2)ccn1
AUC(0-inf) (female Sprague-Dawley rat, plasma; oral, 50 mg/kg): 1400 ng·h/mL

C[C@H]1[C@@H](O)O[C@@H]2O[C@@]3(C)CC[C@H]4[C@H](C)CC[C@@H]1[C@@]24OO3
AUC(0-t) (Sprague-Dawley rat, plasma; oral, 10 mg/kg): 197 ng·h/mL

CCC[C@H](NC(=O)[C@@H]1CCCN1C(=O)[C@@H](NC(=O)[C@H](N)CC(N)=O)[C@@H](C)CC)C(=O)N[C@@H](CC(C)C)C(=O)N[C@@H](Cc1ccc(O)cc1)C(=O)N[C@H](CO)C(=O)N[C@@H](Cc1ccccc1)C(=O)N[C@@H](C)C(=O)N[C@H](CO)C(N)=O
AUC(0-t) (rat, plasma; subcutaneous, 10 mg/kg, single dose): 1200 ng·h/mL

CC1(CN)CCN(c2cnc3c(Sc4ccncc4Cl)n[nH]c3n2)CC1
AUC (male Sprague-Dawley rat, plasma; oral, 10 mg/kg): 411 ng·h/mL

Cc1c(C(=O)O)ccc2c3n(nc12)[C@@H]1[C@H](C3)N(CC2CC2)[C@@]2(C(=O)Nc3cc(Cl)ccc32)[C@H]1c1cccc(Cl)c1F
AUC(0-inf) (male rat, plasma; oral, 2 mg/kg): 64.2 µM·h

O=C1c2ccncc2C(=O)c2c1[nH]c1ccccc21
AUC(0-inf) (rat, plasma; intravenous, 5 mg/kg, single dose): 8.58 µM·h

COc1ccc2cc3n(c(=O)c2c1OC)CCc1cc2c(cc1-3)OCO2
AUC(0-inf) (male Sprague-Dawley rat, blood; oral, 50 mg/kg): 985 ng·h/mL

CC(=Nc1ccc(N=Cc2cnccn2)cc1)N(C)C
AUC(0-t) (male Sprague-Dawley rat, plasma; oral, 200 mg/kg): 305 ng·h/mL

N#C[C@@]12C[C@@H]1[C@@H](n1cnc3c(N[C@@H](C4CCC4)C4CC4)nc(I)nc31)[C@H](O)[C@@H]2O
AUC(0-t) (male Wistar rat, plasma; oral, 3 mg/kg): 66.4 ng·h/mL
